Results published in publication PMC7488488 (Acta Pharmaceutica Sinica. B, 2019).
Where two headings read alike, the source gives them in different places.

How the values were obtained:
U87MG cells = experiment: MTT cell proliferation assay; format: cell-based; conditions: read-out: Anti-proliferative activity IC50, U87MG
U251 cells = experiment: MTT cell proliferation assay; format: cell-based; conditions: read-out: Anti-proliferative activity IC50, U251
T98G cells = experiment: MTT cell proliferation assay; format: cell-based; conditions: read-out: Anti-proliferative activity IC50, T98G
U251 xenografts = experiment: U251 xenograft antitumor activity; format: in vivo; conditions: mice; oral; 30 mg/kg; 21 days
Method in brief: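 SPF nude mice, 6–8 weeks old, with subcutaneous U251 xenografts; test compound or reference inhibitors given orally at 30 mg/kg, normal saline as vehicle control, analysed at 21 days. Tumor volume, tumor weight and body weight tracked; tumors immunostained for MDM2, P53, P21, pCDK4, pRB and Ki-67, plus TUNEL immunofluorescence, scored as percent positive cells; mean ± SD.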

MDM2 and CDK4 = experiment: TR-FRET inhibition at concentrations below 1.0 μmol/L; format: biochemical; conditions: target per compound not stated
MDM2 = MDM2 (Homo sapiens, UniProt Q00987); experiment: TR-FRET; format: binding; conditions: for inhibition at 1 µM: read-out: Inhibition rate at 1.0 μmol/L, MDM2
Chain of MDM2 (Q00987 whole entry): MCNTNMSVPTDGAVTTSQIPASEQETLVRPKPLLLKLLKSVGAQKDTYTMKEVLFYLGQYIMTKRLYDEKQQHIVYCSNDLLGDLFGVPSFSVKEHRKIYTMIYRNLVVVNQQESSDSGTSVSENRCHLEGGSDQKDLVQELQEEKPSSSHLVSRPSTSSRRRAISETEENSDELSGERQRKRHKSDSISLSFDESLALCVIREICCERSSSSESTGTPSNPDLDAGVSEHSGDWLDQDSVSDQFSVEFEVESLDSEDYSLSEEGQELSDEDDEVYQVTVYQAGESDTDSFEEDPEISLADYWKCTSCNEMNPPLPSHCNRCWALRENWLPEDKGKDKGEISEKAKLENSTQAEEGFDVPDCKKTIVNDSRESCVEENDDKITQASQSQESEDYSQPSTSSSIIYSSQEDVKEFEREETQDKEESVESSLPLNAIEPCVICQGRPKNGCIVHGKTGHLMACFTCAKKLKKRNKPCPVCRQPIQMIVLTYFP

[1] = 24-h incubation, MTT, mutated P53

Row | SMILES | IC50 (U87MG cells; Homo sapiens, U-87 MG, 24 h) | IC50 (U251 cells; Homo sapiens, U-251, 24 h) | IC50 (T98G cells; Homo sapiens, T98G, 24 h) | tumor growth (U251 xenografts) | IC50 (U87MG cells; 24-h incubation, MTT, wild-type P53) | IC50 (U251 cells; [1]) | IC50 (T98G cells; [1]) | inhibition at concentrations below 1.0 μmol/L (MDM2 and CDK4) | inhibition at 1 µM (MDM2) | IC50 (MDM2)
1 | CC(=O)c1c(C)c2cnc(Nc3ccc(N4CCNCC4)cn3)nc2n(C2CCCC2)c1=O [Palbociclib, palbociclib, reference compound] | 26.4 ± 3.8 µM | 18.9 ± 2.4 µM | 29.5 ± 4.5 µM | potently inhibited tumor growth | – | – | – | – | – | –
2 | COc1ccc(C2=N[C@@H](c3ccc(Cl)cc3)[C@@H](c3ccc(Cl)cc3)N2C(=O)N2CCNC(=O)C2)c(OC(C)C)c1 [Nutlin-3a, nutlin-3a, reference compound] | – | – | – | potently inhibited tumor growth | 25.3 ± 2.5 µM | > 50 µM | > 50 µM | 40% to 20% | – | –
3 | CCOC(=O)[C@H]1Cc2c(cc([N+](=O)[O-])cc2[N+](=O)[O-])[C@@H](O)[C@@]12C(=O)Nc1cc(Br)ccc12 [4h, Ethyl (1′R,3R,3′S)-6-bromo-1′-hydroxy-5′,7′-dinitro-2-oxo-3′,4′-dihydro-1′H-spiro[indoline-3,2′-naphthalene]-3′-carboxylate] | 20.4 ± 3.3 µM | 18.3 ± 1.5 µM | 14.4 ± 2.8 µM | – | – | – | – | – | 76.7 ± 5.2% | –
4 | O=C(c1ccccc1)[C@H]1Cc2c(cc([N+](=O)[O-])cc2[N+](=O)[O-])[C@H](O)[C@]12C(=O)Nc1ccccc12 [4k′, (1′S,3S,3′S)-3′-Benzoyl-1′-hydroxy-5′,7′-dinitro-3′,4′-dihydro-1′H-spiro[indoline-3,2′-naphthalen]-2-one] | > 50 µM | > 50 µM | > 50 µM | – | – | – | – | – | 35.4% | –
5 | CCOC(=O)[C@H]1Cc2c(cc([N+](=O)[O-])cc2[N+](=O)[O-])[C@@H](O)[C@@]12C(=O)Nc1c(F)cccc12 [4c, Ethyl (1′R,3R,3′S)-7-fluoro-1′-hydroxy-5′,7′-dinitro-2-oxo-3′,4′-dihydro-1′H-spiro[indoline-3,2′-naphthalene]-3′-carboxylate] | 19.4 ± 2.3 µM | 34.3 ± 4 µM | 51.6 ± 6.2 µM | – | – | – | – | – | 76.5 ± 13.7% | –
6 | CCOC(=O)[C@H]1Cc2c(cc([N+](=O)[O-])cc2[N+](=O)[O-])[C@H](O)[C@]12C(=O)Nc1cccc(Br)c12 [4f′, Ethyl (1′S,3S,3′S)-4-bromo-1′-hydroxy-5′,7′-dinitro-2-oxo-3′,4′-dihydro-1′H-spiro[indoline-3,2′-naphthalene]-3′-carboxylate] | 69.8 µM | > 50 µM | > 50 µM | – | – | – | – | – | 54.8% | –
7 | CCOC(=O)[C@H]1Cc2c(cc([N+](=O)[O-])cc2[N+](=O)[O-])[C@@H](O)[C@@]12C(=O)Nc1ccc(Br)cc12 [4g, Ethyl (1′R,3R,3′S)-5-bromo-1′-hydroxy-5′,7′-dinitro-2-oxo-3′,4′-dihydro-1′H-spiro[indoline-3,2′-naphthalene]-3′-carboxylate] | 4.9 ± 0.5 µM | 8.6 ± 0.6 µM | 9.5 ± 0.7 µM | – | – | – | – | – | 92.3 ± 11.2% | 0.28 ± 0.06 µM
8 | CCOC(=O)[C@H]1Cc2c(cc([N+](=O)[O-])cc2[N+](=O)[O-])[C@H](O)[C@]12C(=O)Nc1cc(Cl)ccc12 [4e′, Ethyl (1′S,3S,3′S)-6-chloro-1′-hydroxy-5′,7′-dinitro-2-oxo-3′,4′-dihydro-1′H-spiro[indoline-3,2′-naphthalene]-3′-carboxylate] | > 50 µM | > 50 µM | > 50 µM | – | – | – | – | – | 48.3% | –
9 | CCOC(=O)[C@H]1Cc2c(cc([N+](=O)[O-])cc2[N+](=O)[O-])[C@H](O)[C@]12C(=O)Nc1ccc(F)cc12 [4b′, Ethyl (1′S,3S,3′S)-5-fluoro-1′-hydroxy-5′,7′-dinitro-2-oxo-3′,4′-dihydro-1′H-spiro[indoline-3,2′-naphthalene]-3′-carboxylate] | > 50 µM | > 50 µM | > 50 µM | – | – | – | – | – | 55.6% | –
